Screening data (PubChem BioAssay)
In the library only some 2.7% were active in any assay of this set; here they are far more common.
ASAP1 GAP inh: inhibitors of human ASAP1 ArfGAP activity; hit rate 0.19% among 360,000; AID 624377; Q9ULH1; inhibition, % at 16.5 µM; ASAP1-stimulated ARF1 GTP hydrolysis, GDP FP detection; in the data active means inhibition above about 25%;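 further: 0% = vehicle with enzyme and substrate and 100% = no enzyme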
PAFAH2 FP inh: inhibitors of human PAFAH2; AID 492956; Q99487; inhibition, % at 3.39 µM; recombinant PAFAH2, FP-rhodamine activity probe, fluorescence polarization; hit rate 0.99% among 340,000;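 active means inhibition above the mean over all tested compounds plus 3 SD, cut at about 30% in these data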;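 further: inhibitors block probe labeling of enzyme so polarization drops; 0% = enzyme with DMSO and 100% = wells lacking PAFAH2 protein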
pPAFAH FP inh: pPAFAH (human) enzyme inhibition; hit rate 1.5% among 330,000; recombinant pPAFAH, FP-rhodamine probe fluorescence polarization; inhibition, % at 3.39 µM;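 active means inhibition above the mean inhibition across the screen plus 3 SD, cut at about 25% in these data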;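 further: inhibitors block binding of the rhodamine activity-based probe so polarization drops; 0% = enzyme with DMSO and 100% = wells lacking pPAFAH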
Target sequence (Q13093 whole entry, looked up): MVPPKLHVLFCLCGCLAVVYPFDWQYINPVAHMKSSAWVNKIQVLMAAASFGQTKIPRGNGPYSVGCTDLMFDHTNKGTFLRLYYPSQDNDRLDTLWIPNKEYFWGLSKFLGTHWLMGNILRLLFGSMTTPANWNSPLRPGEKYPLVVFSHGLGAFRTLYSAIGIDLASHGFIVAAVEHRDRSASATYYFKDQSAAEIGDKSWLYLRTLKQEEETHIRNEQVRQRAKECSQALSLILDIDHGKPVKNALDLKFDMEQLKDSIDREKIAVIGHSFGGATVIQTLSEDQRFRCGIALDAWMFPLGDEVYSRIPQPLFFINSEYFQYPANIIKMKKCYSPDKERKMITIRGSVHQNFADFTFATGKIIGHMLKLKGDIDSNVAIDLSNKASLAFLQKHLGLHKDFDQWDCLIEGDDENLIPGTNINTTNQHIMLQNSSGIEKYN
PAFAH1B2 FP inh: PAFAH1B2 (human) inhibition. P68402. recombinant PAFAH1B2, FP-rhodamine activity probe, fluorescence polarization. inhibition, % at 3.39 µM. hit rate 1.2% among 340,000. AID 492953;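 active means inhibition above the mean of all tested compounds plus 3 SD, cut at about 24% in these data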;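 further: 0% = enzyme with DMSO and 100% = wells lacking PAFAH1B2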
Target sequence (P68402 whole entry, looked up): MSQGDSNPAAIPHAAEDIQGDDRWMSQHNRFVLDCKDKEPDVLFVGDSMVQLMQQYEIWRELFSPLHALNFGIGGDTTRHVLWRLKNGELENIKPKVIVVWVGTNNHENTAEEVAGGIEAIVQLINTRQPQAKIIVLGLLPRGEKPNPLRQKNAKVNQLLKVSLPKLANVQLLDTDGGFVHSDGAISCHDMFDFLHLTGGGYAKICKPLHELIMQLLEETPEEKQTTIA
PAFAH1B3 FP inh: blocks human PAF acetylhydrolase 1B catalytic subunit 3; Q15102; recombinant PAFAH1B3, FP-rhodamine probe, fluorescence polarization; inhibition, % at 3.39 µM; hit rate 0.28% among 340,000; AID 492972;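 active means inhibition above the screen-wide average of all tested compounds plus 3 SD, cut at about 25% in these data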;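 further: 0% = enzyme with DMSO only and 100% = wells lacking PAFAH1B3 protein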
ARFGAP1 inh: rat ARFGAP1 inhibition. inhibition, % at 16.5 µM. hit rate 0.26% among 360,000. Arfgap1-stimulated ARF1 GTP hydrolysis, GDP FP detection. AID 651572;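 active means inhibition above a per-plate limit, mean inhibition of low control wells plus 3 SD, cut at about 25% in these data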;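 further: 0% = DMSO wells with enzyme and 100% = wells lacking Arfgap1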
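Material: rat Arfgap1 GAP domain (His6, aa 1-136), purified enzyme. Also added: human ARF1(Δ1-17)-GTP substrate. Compound dosing: 16.5 µM single point, 1.26% DMSO. Timing: enzyme reaction 120 min at 25 °C after 20 min preincubation. Signal: GDP detection by fluorescence polarization. Read-out basis: percent inhibition of GAP-stimulated GDP formation, scaled between DMSO and no-Arfgap1 medians.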
PAFAH2 FP conf: PAFAH2 (human) inhibition, confirmed; hit rate 65% among 2,300; recombinant PAFAH2, FP-rhodamine activity probe, fluorescence polarization; AID 493030; shares compounds with PAFAH2 FP inh; inhibition, % at 3.39 µM;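 active means mean inhibition over three repeats above a set limit taken from the earlier primary screen, cut at about 30% in these data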;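 further: inhibitor blocks binding of rhodamine activity probe so polarization falls; 0% = enzyme with DMSO and 100% = wells lacking PAFAH2 protein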
An asterisk follows results filed as active; . = not tested or not shown.

SMILES | ASAP1 GAP inh | PAFAH2 FP inh | pPAFAH FP inh | PAFAH1B2 FP inh | PAFAH1B3 FP inh | ARFGAP1 inh | PAFAH2 FP conf
Cc1cc(=O)[nH]c2ccc(S(=O)(=O)Nc3ccc(O)cc3)cc12 | 1 | 1 | -1 | 3 | 7 | -6 | .
O=C1CCCC(O)=C1N=Nc1ccc(Cl)c(Cl)c1 | 9 | 33* | 6 | 4 | -2 | 6 | 9
COc1ccc(CC(=O)OCC(=O)Nc2ccc3c(c2)OCCO3)cc1OC | 4 | 2 | 4 | -2 | 6 | 4 | .
CCN(CC)C(=O)c1nc[nH]c1C(=O)N1CCC(C)CC1 | -1 | 0 | 2 | -6 | 3 | -12 | .
COc1cccc(/C=C/C(=O)OCC(=O)Nc2cccc(S(=O)(=O)NC3=NCCCCC3)c2)c1 | -3 | 50* | -1 | 5 | 8 | -5 | 42*
CC(NS(=O)(=O)c1ccc(Cl)c(Cl)c1)C(=O)OCC(=O)Nc1ccc2c(c1)OCO2 (stereo not drawn) | 11 | 31* | 11 | 3 | 5 | 14 | 24
Cc1ccc(C(=O)OCC(=O)NCc2cccs2)c(C)c1 | 1 | 32* | 1 | -3 | 6 | -5 | 25
Cn1cnc(C(=O)NCc2ccc(CNC(=O)OC(C)(C)C)cc2)c1C(=O)NCc1ccc(CNC(=O)OC(C)(C)C)cc1 | -3 | -10 | -2 | -8 | -17 | 5 | .
COCCN(C(=S)Nc1c(C)cc(C)cc1C)C(C)c1cccs1 (stereo not drawn) | -8 | 31* | 7 | 2 | 5 | 8 | 28
COc1ccc(NC(=O)C2(C)Cc3c(-c4cccc(C(N)=O)c4)ccnc3O2)cn1 (stereo not drawn) | 2 | . | . | . | . | 13 | .
Cc1ccccc1-c1nc2sc3c(c2c(=O)o1)CCC3 | 6 | 76* | 17 | -2 | 9 | 2 | 80*
CCOc1ccccc1C(=O)OCC(=O)Nc1ccc(N2CCCCC2)cc1 | -1 | 36* | 22 | 4 | -5 | 12 | 28
CCc1cccc(CC)c1NC(=O)COC(=O)CC1c2ccccc2CCN1S(=O)(=O)c1ccc(F)cc1 (stereo not drawn) | -17 | 15 | 19 | 7 | 2 | 1 | .
CC(C)C[C@H](NC(=O)c1[nH]cnc1C(=O)N[C@@H](Cc1ccccc1)C(=O)OCc1ccccc1)C(=O)OCc1ccccc1 | 8 | -14 | 10 | -5 | -10 | 8 | .
CCN(CC)S(=O)(=O)c1ccc(C)c(NC(=O)COC(=O)c2ccc(C)c(S(=O)(=O)N3CCOCC3)c2)c1 | -3 | 81* | 14 | 1 | 4 | 4 | 61*
Cc1cccc(/C(N)=N/OC(=O)c2ccc3c(c2)OCO3)c1 | -8 | 42* | 0 | 4 | 6 | 1 | 36*
COCCCNC(=O)[C@@H](Cc1ccccc1)NC(=O)[C@H]1O[C@@H](n2ccc(=O)[nH]c2=O)[C@H](O)[C@@H]1O | 9 | . | . | . | . | -8 | .
N#C/C(=C\c1c(Oc2ccccc2F)nc2ccccn2c1=O)C(=O)NC1CCS(=O)(=O)C1 (stereo not drawn) | 15 | -1 | 1 | 6 | 18 | -4 | .
COC(=O)c1ccccc1NC(=O)CN1C(=O)NC2(CCCCCCC2)C1=O | 4 | 85* | -4 | 3 | 0 | 12 | 6
COc1cccc(C(C)=NNc2ccc([N+](=O)[O-])cc2[N+](=O)[O-])c1OC | 9 | . | . | . | . | 11 | .
COc1cc(/C=N/n2c(COc3ccccc3)n[nH]c2=S)cc(Br)c1O | 0 | 52* | 4 | 10 | 7 | 6 | 38*
Cc1ccccc1C(=O)N[C@H](C(=O)N1CCC[C@H]1C(=O)NC1CCCC1)C1CCCCC1 | 16 | . | . | . | . | -2 | .
O=C(COc1ccccc1Cl)Nc1cc(Cl)ccc1O | 12 | -4 | . | 1 | 1 | 0 | .
CCCCCCC12C(=Cc3cc(C)ccc31)c1ccccc1C(CC(=O)NCc1ccccc1)N2C(=O)OC (stereo not drawn) | 1 | . | . | . | . | 3 | .
COc1ccc(-n2cccc2/C=C2\C(=N)N3N=C(C(C)C)SC3=NC2=O)cc1 | -12 | 11 | 5 | 8 | 1 | -9 | .
SMILES | ASAP1 GAP inh | PAFAH2 FP inh | pPAFAH FP inh | PAFAH1B2 FP inh | PAFAH1B3 FP inh | ARFGAP1 inh | PAFAH2 FP conf
CNc1ccc(C(=O)OCC(=O)Nc2ccnn2C(C)C)cc1[N+](=O)[O-] | -2 | 60* | 2 | 4 | 3 | 2 | 46*
C=CCNC(=O)/C(C#N)=C/c1cc(Br)ccc1OC | 11 | 33* | 1 | -5 | -2 | -4 | 16
CCc1ccccc1NC(=O)c1ccc(NS(C)(=O)=O)cc1 | 0 | . | 5 | . | . | 2 | .
COc1ccc(C(=O)O/N=C(/c2ccccc2)c2ccncc2)cc1 | 4 | 78* | 5 | -2 | 3 | 8 | 71*
O=C(COC(=O)/C=C/c1ccc(Cl)cc1)NC1CCCC1 | 3 | 64* | 2 | 6 | 6 | -7 | 67*
O=C(COC(=O)c1ccco1)NCC1CCCCC1 | -4 | 80* | . | 7 | 5 | 3 | 60*
Cc1ccsc1C(=O)OCC(=O)N(C)C1CCCCC1 | -2 | 36* | 3 | 13 | 3 | -4 | 17
COc1ccc(/C=C/C(=O)OCC(=O)NCCC2=CCCCC2)cc1OC | 7 | 65* | 6 | -2 | -2 | -8 | 50*
COc1ccnc(N2CCN(c3cccc(C(F)(F)F)c3)CC2)c1C#N | -5 | -3 | -1 | -4 | -4 | -2 | .
CC(C)NC(=O)COC(=O)/C=C/c1ccc(F)cc1 | -6 | 36* | 1 | -3 | 5 | -6 | 22
CC(C)(C)OC(=O)C[C@@H]1C/C=C\C[C@@H](CC(=O)N[C@H](CO)Cc2ccccc2)C(=O)NC[C@H](c2ccccc2)OC1=O | -9 | 1 | -1 | 4 | 3 | -4 | .
COc1ccc(C(=O)OCC(=O)NCc2cccs2)c(OC)c1OC | -19 | 72* | 6 | 7 | 13 | 6 | 65*
CC(C)(C)NC(=O)NC(=O)COC(=O)c1cccc(NS(=O)(=O)c2ccc(F)c(F)c2)c1 | -7 | 11 | 12 | 0 | 0 | -4 | .
CN(C)c1ccc2c(c1)C(=NO)c1ccccc1-2 | . | 0 | . | 4 | 7 | . | .
O=C(COC(=O)c1ccc(F)cc1)NCc1ccc(F)cc1 | 1 | 31* | 5 | -1 | -4 | -29 | 18
COc1cc(/C=C/C(=O)OCC(=O)NC2CC2)cc(S(=O)(=O)N2CCc3ccccc32)c1OC | 11 | 53* | 8 | 3 | 4 | 14 | 38*
N/C(Cc1ccc(Cl)cc1Cl)=N\OC(=O)c1ccccc1 | 3 | 78* | 2 | 5 | 5 | 3 | 78*
COc1ccccc1-c1cccc([C@@H]2C[C@H]3[C@H](CON3C)CN2C(=O)CCc2ccccc2)c1 | -10 | 4 | . | 6 | 6 | 2 | .
O=C(CC1NC2CCCCC2NC1=O)Nc1cccc(C(F)(F)F)c1 (stereo not drawn) | 1 | 36* | 4 | -1 | -4 | 10 | 14
COC(=O)c1cc2c(c3c4cc(F)ccc4n(S(=O)(=O)c4cccc(C)c4)c13)C(=O)N(c1ccc(OC)cc1)C2 | -3 | . | . | . | . | 7 | .
COc1cc(CN2C[C@@H](CO)O[C@@H](n3cnc4c(Nc5ccccc5)ncnc43)C2)cc(OC)c1OC | -2 | . | . | . | . | 9 | .
Cc1nc(C)c(C(=O)OCC(=O)Nc2ccccc2SCC#N)s1 | -9 | 43* | 6 | 1 | -6 | -10 | 33*
CSc1ccc(/C=C/C(=O)c2c(O)cc(C)oc2=O)cc1 | -6 | 7 | 19 | 8 | 5 | 1 | .
